Measured values reported in ChEMBL document CHEMBL1141865, “Discovery of 4-heteroarylbicyclo[2.2.2]octyltriazoles as potent and selective inhibitors of 11beta-HSD1: novel therapeutic agents for the treatment of metabolic syndrome” (Bioorg Med Chem Lett, 2005).
Values belong to the compound of their own block, whether it stands above or below them.

Columns and labels:
[1] = target: T1, 11-beta-hydroxysteroid dehydrogenase type 2 (Homo sapiens) (UniProt P80365); test: Inhibitory activity against human 11beta-HSD2 at 4 uM
T1 sequence (whole entry): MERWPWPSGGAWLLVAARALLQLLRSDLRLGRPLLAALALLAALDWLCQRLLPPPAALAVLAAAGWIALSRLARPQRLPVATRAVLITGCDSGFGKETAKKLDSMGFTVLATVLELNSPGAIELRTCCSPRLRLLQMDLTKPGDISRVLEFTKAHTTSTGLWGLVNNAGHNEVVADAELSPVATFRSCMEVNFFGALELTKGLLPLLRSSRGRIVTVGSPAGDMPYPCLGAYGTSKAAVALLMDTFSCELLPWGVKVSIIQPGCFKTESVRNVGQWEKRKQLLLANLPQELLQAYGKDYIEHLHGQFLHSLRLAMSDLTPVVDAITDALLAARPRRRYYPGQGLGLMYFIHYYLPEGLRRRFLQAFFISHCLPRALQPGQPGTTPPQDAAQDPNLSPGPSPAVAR

[2] = target: T2, 11-beta-hydroxysteroid dehydrogenase 1 (Homo sapiens, UniProt P28845); test: Inhibitory activity against human 11beta-HSD1
Target sequence in this assay (P28845 whole entry): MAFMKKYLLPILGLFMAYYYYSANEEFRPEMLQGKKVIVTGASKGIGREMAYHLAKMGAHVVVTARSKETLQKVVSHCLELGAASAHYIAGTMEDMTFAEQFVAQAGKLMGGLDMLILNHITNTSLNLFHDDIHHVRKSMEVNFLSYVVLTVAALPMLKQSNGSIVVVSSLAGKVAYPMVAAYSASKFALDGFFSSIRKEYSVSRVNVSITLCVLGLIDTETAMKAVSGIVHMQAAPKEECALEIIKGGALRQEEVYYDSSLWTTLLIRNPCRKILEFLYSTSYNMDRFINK

[3] = target: 11-beta-hydroxysteroid dehydrogenase 1 (Mus musculus, UniProt P50172); test: Inhibitory activity against mouse 11beta-HSD1
Chain of 11-beta-hydroxysteroid dehydrogenase 1 (Mus musculus, UniProt P50172) (P50172 whole entry): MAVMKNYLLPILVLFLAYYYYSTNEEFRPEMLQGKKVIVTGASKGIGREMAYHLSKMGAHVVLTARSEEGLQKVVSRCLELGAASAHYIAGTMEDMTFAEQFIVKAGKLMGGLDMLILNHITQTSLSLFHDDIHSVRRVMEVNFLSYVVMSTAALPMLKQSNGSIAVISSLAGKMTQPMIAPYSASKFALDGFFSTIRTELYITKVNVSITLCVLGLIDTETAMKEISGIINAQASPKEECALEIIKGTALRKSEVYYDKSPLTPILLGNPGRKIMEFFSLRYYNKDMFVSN

[4] = target: T3, 11-beta-hydroxysteroid dehydrogenase type 2 (Mus musculus, UniProt P51661); test: Inhibitory activity against mouse 11beta-HSD2
T3 sequence (P51661 whole entry): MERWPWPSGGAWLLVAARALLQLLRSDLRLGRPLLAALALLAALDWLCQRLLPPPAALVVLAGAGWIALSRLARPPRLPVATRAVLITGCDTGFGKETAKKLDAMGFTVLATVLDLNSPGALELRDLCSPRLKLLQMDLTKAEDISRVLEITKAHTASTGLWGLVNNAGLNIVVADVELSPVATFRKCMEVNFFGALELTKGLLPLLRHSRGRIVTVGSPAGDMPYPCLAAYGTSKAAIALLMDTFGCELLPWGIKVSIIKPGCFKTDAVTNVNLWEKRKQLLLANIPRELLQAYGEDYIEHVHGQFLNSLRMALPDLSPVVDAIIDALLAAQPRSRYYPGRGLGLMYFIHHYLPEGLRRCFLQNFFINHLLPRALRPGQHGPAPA

[5] = target: T4, 11-beta-hydroxysteroid dehydrogenase type 2 (Homo sapiens, UniProt P80365); test: Inhibitory activity against human 11beta-HSD2
T4 sequence (P80365 whole entry): T1 sequence (whole entry)

[6] = Oral bioavailability in mouse; assay type: ADME, organism-based; settings: in vivo
[7] = target: T2, 11-beta-hydroxysteroid dehydrogenase 1; test: In vivo inhibition of 11beta-HSD1 at 1 h (10 mg/kg, po) assessed by extent of cortisone to cortisol conversion; assay type: functional, organism-based
Procedure, shortened: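 Oral dosing at 10 mg/kg, followed by exogenous [3H]cortisone as the 11β-HSD1 substrate. In vivo enzyme activity is read out as the extent of conversion to [3H]cortisol, reported as % inhibition.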
Target sequence in this assay (P28845 whole entry, looked up): as the sequence (P28845 whole entry) above

Mus musculus [8] = species on record: Mus musculus; test: (§1) Plasma clearance in mouse; assay type: ADME, organism-based; settings: in vivo
[9] = as §1; assay type: ADME, organism-based; settings: plasma
[10] = Plasma clearance in rat; assay type: ADME, organism-based
Mus musculus [11] = species on record: Mus musculus; test: AUC in mouse; assay type: ADME, organism-based, Plasma; settings: in vivo
[12] = Oral bioavailability in rat; assay type: ADME, organism-based; settings: in vivo
[13] = Half life in mouse; assay type: ADME, organism-based; settings: in vivo
Rattus norvegicus = species on record: Rattus norvegicus; test: AUC in rat; assay type: ADME, organism-based, Plasma; settings: in vivo
[14] = Half life in rat; assay type: ADME, organism-based; settings: in vivo
[15] = Half life in dog; assay type: ADME, organism-based, Canis lupus familiaris; settings: in vivo
Canis familiaris = species on record: Canis familiaris; test: AUC in dog; assay type: ADME, organism-based, Canis lupus familiaris, Plasma; settings: in vivo
[16] = Oral bioavailability in dog; assay type: ADME, organism-based, Canis lupus familiaris; settings: in vivo
[17] = plasma clearance in dog; assay type: ADME, organism-based, Canis lupus familiaris

SMILES: C1CCCn2c(nnc2C23CCC(c4nc(CC5CC5)no4)(CC2)CC3)CC1
inhibition [1]: 61%
IC50 [2]: 170 nM
IC50 [3]: < 3.9 nM
IC50 [4]: > 4000 nM

SMILES: CCCCCC12CCC(c3nnc4n3CCCCCC4)(CC1)CC2
IC50 [5]: 183 nM
IC50 [2]: 5 nM
bioavailability [6]: 6%
IC50 [3]: 3 nM
inhibition [7]: 74%
CL (Mus musculus [8]): 14.1 mL/min/kg
IC50 [4]: 2100 nM

SMILES: COc1cc(O)ccc1-c1nnc(C23CCC(c4nc(-c5ccc(F)cc5)no4)(CC2)CC3)n1C
IC50 [3]: 2.3 nM

SMILES: Cn1c(-c2ccccc2C(F)(F)F)nnc1C12CCC(c3nc(-c4ccc(F)cc4)c[nH]3)(CC1)CC2
IC50 [3]: 2.4 nM

SMILES: Clc1ccc(-c2noc(C34CCC(c5nnc6n5CCCCCC6)(CC3)CC4)n2)cc1
IC50 [3]: 17 nM
IC50 [4]: 4000 nM

SMILES: Cn1c(-c2ccccc2C(F)(F)F)nnc1C12CCC(c3n[nH]c(-c4ccc(F)cc4)n3)(CC1)CC2
IC50 [3]: 1.6 nM

SMILES: CCCCCC12CCC(c3nnc(-c4ccccc4C(F)(F)F)n3C)(CC1)CC2
IC50 [2]: 2 nM
bioavailability [6]: 21%
IC50 [3]: 3 nM
inhibition [7]: 99%
clearance [9]: 273 mL/min/kg

SMILES: COC(=O)C12CCC(c3nnc4n3CCCCCC4)(CC1)CC2
IC50 [5]: > 4000 nM
IC50 [2]: 110 nM
IC50 [3]: 68 nM
IC50 [4]: > 4000 nM

SMILES: Cc1noc(C23CCC(c4nnc5n4CCCCCC5)(CC2)CC3)n1
IC50 [5]: > 4000 nM
IC50 [2]: 289 nM
IC50 [3]: 136 nM
IC50 [4]: > 4000 nM

SMILES: COc1ccc(-c2nnc(C34CCC(c5nc(-c6ccc(F)cc6)no5)(CC3)CC4)n2C)c(Cl)c1
IC50 [3]: 12 nM

The remaining lines, values ahead:

IC50 [3]: 29 nM
SMILES: Cn1c(-c2ccccc2S(C)(=O)=O)nnc1C12CCC(c3nc(-c4ccc(F)cc4)no3)(CC1)CC2

IC50 [3]: 1.8 nM
SMILES: Cn1c(-c2ccccc2C(F)(F)F)nnc1C12CCC(c3nc(-c4ccc(S(C)(=O)=O)cc4)no3)(CC1)CC2

IC50 [3]: 4.5 nM
SMILES: COc1ccc(-c2noc(C34CCC(c5nnc(-c6ccccc6C(F)(F)F)n5C)(CC3)CC4)n2)cn1

clearance [10]: 5.39 mL/min/kg
AUC (Mus musculus [11]): 5.7 uMh
bioavailability [12]: 83%
half-life [13]: 17.7 h
bioavailability [6]: 58%
AUC (Rattus norvegicus): 6.2 uMh
IC50 [3]: 1.9 nM
half-life [14]: 5.1 h
half-life [15]: 9.87 h
AUC (Canis familiaris): 9.55 uMh
clearance [9]: 5.88 mL/min/kg
bioavailability [16]: 100%
clearance [17]: 3.51 mL/min/kg
SMILES: Cn1c(-c2ccccc2C(F)(F)F)nnc1C12CCC(c3nc(-c4ccc(F)cc4)no3)(CC1)CC2

IC50 [3]: 3.2 nM
SMILES: Cn1c(-c2ccccc2Cl)nnc1C12CCC(c3nc(-c4ccc(F)cc4)no3)(CC1)CC2

IC50 [3]: 2 nM
SMILES: Cn1c(-c2ccccc2C(F)(F)F)nnc1C12CCC(c3nc(-c4ccc(Cl)cc4)no3)(CC1)CC2

IC50 [3]: 22 nM
SMILES: Cn1c(-c2ccccc2C(F)(F)F)nnc1C12CCC(c3nc(-c4ccc(=O)n(C)c4)no3)(CC1)CC2

IC50 [3]: < 0.98 nM
SMILES: Cn1c(-c2ccccc2C(F)(F)F)nnc1C12CCC(c3nc(-c4ccc(S(=O)(=O)C(F)(F)F)cc4)no3)(CC1)CC2

IC50 [3]: 9.5 nM
SMILES: Cn1c(-c2ccccc2C(F)(F)F)nnc1C12CCC(c3nc(-c4cccc(S(C)(=O)=O)c4)no3)(CC1)CC2

IC50 [3]: < 1 nM
SMILES: Cn1c(-c2ccccc2C(F)(F)F)nnc1C12CCC(c3nc(-c4ccc(C(O)C(F)(F)F)cc4)no3)(CC1)CC2 (stereo not given)

IC50 [3]: < 1 nM
SMILES: Cn1c(-c2ccccc2C(F)(F)F)nnc1C12CCC(c3noc(-c4ccc(F)cc4)n3)(CC1)CC2

IC50 [3]: 5 nM
SMILES: Cn1c(-c2ccccc2C(F)(F)F)nnc1C12CCC(c3nnc(-c4ccc(F)cc4)o3)(CC1)CC2

IC50 [3]: 5.2 nM
SMILES: Cn1c(-c2ccccc2OC(F)F)nnc1C12CCC(c3nc(-c4ccc(F)cc4)no3)(CC1)CC2
